From ChEMBL document CHEMBL2163301, “Substrates for efficient fluorometric screening employing the NAD-dependent sirtuin 5 lysine deacylase (KDAC) enzyme” (J Med Chem, 2012)
Activity calls are given as the source filed them. The rule behind the calls is not given here. Where a SMILES comes first, the peptide text is derived from it. The star is where a group is joined. AMC = Cc1cc(=O)oc2cc(N*)ccc12

Target: T1, NAD-dependent protein deacetylase sirtuin-1 (Homo sapiens) (UniProt Q96EB6)
T1 sequence (whole entry): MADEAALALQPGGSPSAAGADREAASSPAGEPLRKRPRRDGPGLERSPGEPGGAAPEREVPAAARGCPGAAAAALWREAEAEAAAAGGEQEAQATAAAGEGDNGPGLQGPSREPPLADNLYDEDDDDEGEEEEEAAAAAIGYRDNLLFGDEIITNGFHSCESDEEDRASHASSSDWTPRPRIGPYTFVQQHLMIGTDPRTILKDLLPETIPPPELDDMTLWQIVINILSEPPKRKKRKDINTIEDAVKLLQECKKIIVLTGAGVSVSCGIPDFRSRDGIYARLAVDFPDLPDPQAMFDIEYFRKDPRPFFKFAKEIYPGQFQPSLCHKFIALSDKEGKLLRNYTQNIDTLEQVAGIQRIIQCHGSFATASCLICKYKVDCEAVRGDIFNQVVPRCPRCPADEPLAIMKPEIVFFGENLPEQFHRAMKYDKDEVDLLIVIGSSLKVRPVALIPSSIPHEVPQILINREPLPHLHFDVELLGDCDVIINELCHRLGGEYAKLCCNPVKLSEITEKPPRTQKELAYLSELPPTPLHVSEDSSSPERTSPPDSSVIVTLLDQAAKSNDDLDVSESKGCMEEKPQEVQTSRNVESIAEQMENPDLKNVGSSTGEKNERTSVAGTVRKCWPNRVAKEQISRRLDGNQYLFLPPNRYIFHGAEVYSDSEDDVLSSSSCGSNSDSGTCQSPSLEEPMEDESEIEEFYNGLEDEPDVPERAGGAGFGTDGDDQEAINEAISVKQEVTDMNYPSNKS
Assay: Activity of human truncated SIRT1-GST fusion protein at 50 uM after 1 hr by trypsin developer-based fluorescence assay
Outline: (§1)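 Acetylated substrates were each treated with commercial full-length His-tagged SIRT1 or truncated SIRT1-GST fusion, with NAD, in Tris-Cl pH 8.0 buffer containing BSA. End point: 1 h at 37 °C, then nicotinamide (2 mM)/trypsin (0.4 mg/mL) developer for 15–30 min at room temperature. Fluorescence read at ex 360/em 460 nm against no-enzyme control wells.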

SMILES | Activity
CC(=O)NCCCC[C@H](NC(=O)CNC(=O)[C@H](CC(C)C)NC(C)=O)C(=O)Nc1ccc2c(C)cc(=O)oc2c1 (Ac-Leu-Gly-Lys(Ac)-{AMC}) | inactive

Target: T1, NAD-dependent protein deacetylase sirtuin-1 (Homo sapiens)
Assay: Activity of human full length SIRT1 enzyme at 50 uM after 1 hr by trypsin developer-based fluorescence assay
Outline: as §1

SMILES | Activity
CC(=O)NCCCC[C@H](NC(=O)CNC(=O)[C@H](CC(C)C)NC(C)=O)C(=O)Nc1ccc2c(C)cc(=O)oc2c1 (Ac-Leu-Gly-Lys(Ac)-{AMC}) | inactive

Target: T2, NAD-dependent protein deacetylase sirtuin-7 (Homo sapiens) (UniProt Q9NRC8)
T2 sequence (whole entry): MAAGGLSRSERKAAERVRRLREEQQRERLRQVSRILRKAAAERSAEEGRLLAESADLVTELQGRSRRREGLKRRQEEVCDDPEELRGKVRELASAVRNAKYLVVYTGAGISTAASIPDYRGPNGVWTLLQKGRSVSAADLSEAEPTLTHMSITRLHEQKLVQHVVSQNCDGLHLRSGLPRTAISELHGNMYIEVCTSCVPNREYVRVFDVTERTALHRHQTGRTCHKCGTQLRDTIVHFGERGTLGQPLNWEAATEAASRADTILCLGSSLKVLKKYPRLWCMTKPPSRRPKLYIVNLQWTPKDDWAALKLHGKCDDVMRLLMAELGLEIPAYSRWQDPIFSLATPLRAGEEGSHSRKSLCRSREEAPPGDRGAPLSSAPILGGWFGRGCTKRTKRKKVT
Assay: Activity of recombinant human SIRT7 assessed as deacylation of compound at 50 uM after 1 hr by trypsin developer-based fluorescence assay
Outline: (§2)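 Recombinant sirtuin at 1 μg per 50 μL reaction, with SIRT1-GST fusion as the SIRT1 source. Fluorogenic substrate and NAD incubated in Tris-Cl buffer pH 8.0 with BSA (1 mg/mL) for 1 h at 37 °C. Developer with nicotinamide (2 mM) and trypsin (0.4 mg/mL) added, 15–30 min at room temperature. Fluorescence read at ex 360/em 460 nm and normalized to no-enzyme wells. At least two experiments in duplicate.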

SMILES | Activity
CC(=O)NCCCC[C@H](NC(=O)CNC(=O)[C@H](CC(C)C)NC(C)=O)C(=O)Nc1ccc2c(C)cc(=O)oc2c1 (Ac-Leu-Gly-Lys(Ac)-{AMC}) | inactive

Target: T1, NAD-dependent protein deacetylase sirtuin-1 (Homo sapiens)
Assay: Activity of human SIRT1 assessed as deacylation of compound at 50 uM after 1 hr by trypsin developer-based fluorescence assay
Outline: as §2

SMILES | Activity
CC(=O)NCCCC[C@H](NC(=O)CNC(=O)[C@H](CC(C)C)NC(C)=O)C(=O)Nc1ccc2c(C)cc(=O)oc2c1 (Ac-Leu-Gly-Lys(Ac)-{AMC}) | Active

Target: NAD-dependent protein deacylase sirtuin-6 (Homo sapiens) (UniProt Q8N6T7)
Sequence (Q8N6T7 whole entry): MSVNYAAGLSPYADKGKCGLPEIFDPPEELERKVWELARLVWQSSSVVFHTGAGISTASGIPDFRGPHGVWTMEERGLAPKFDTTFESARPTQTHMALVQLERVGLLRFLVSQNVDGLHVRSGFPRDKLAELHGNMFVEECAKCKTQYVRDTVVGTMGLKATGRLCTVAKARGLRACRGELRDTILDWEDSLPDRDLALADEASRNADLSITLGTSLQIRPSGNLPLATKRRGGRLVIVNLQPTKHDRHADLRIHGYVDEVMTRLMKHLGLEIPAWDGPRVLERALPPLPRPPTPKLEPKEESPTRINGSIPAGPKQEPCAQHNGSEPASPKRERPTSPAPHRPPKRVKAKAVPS
Assay: Activity of human SIRT6 assessed as deacylation of compound at 50 uM after 1 hr by trypsin developer-based fluorescence assay
Outline: as §2

SMILES | Activity
CC(=O)NCCCC[C@H](NC(=O)CNC(=O)[C@H](CC(C)C)NC(C)=O)C(=O)Nc1ccc2c(C)cc(=O)oc2c1 (Ac-Leu-Gly-Lys(Ac)-{AMC}) | inactive

Target: T3, NAD-dependent protein deacetylase sirtuin-2 (Homo sapiens) (UniProt Q8IXJ6)
T3 sequence (whole entry): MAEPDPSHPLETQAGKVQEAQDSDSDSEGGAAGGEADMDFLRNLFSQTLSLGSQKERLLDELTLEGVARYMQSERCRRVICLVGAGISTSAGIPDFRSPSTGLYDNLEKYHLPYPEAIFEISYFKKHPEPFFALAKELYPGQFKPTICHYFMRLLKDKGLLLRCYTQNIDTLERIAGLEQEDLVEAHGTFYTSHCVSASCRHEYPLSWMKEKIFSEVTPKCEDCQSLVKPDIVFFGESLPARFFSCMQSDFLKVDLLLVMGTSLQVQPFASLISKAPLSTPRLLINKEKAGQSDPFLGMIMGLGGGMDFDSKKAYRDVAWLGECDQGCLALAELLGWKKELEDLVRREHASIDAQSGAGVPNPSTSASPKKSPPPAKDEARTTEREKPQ
Assay: Activity of human SIRT2 assessed as deacylation of compound at 50 uM after 1 hr by trypsin developer-based fluorescence assay
Outline: as §2

SMILES | Activity
CC(=O)NCCCC[C@H](NC(=O)CNC(=O)[C@H](CC(C)C)NC(C)=O)C(=O)Nc1ccc2c(C)cc(=O)oc2c1 (Ac-Leu-Gly-Lys(Ac)-{AMC}) | Active

Target: T4, NAD-dependent protein lipoamidase sirtuin-4, mitochondrial (Homo sapiens) (UniProt Q9Y6E7)
T4 sequence (whole entry): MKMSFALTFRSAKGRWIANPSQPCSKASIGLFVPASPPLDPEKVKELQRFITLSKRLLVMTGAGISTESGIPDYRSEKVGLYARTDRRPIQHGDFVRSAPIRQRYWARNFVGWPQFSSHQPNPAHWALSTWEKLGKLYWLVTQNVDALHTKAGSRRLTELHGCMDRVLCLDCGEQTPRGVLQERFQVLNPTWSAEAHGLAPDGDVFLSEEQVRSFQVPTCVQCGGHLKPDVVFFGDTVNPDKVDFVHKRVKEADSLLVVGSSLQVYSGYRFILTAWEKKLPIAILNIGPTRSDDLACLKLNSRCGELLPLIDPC
Assay: Activity of recombinant human SIRT4 assessed as deacylation of compound at 50 uM after 1 hr by trypsin developer-based fluorescence assay
Outline: as §2

SMILES | Activity
CC(=O)NCCCC[C@H](NC(=O)CNC(=O)[C@H](CC(C)C)NC(C)=O)C(=O)Nc1ccc2c(C)cc(=O)oc2c1 (Ac-Leu-Gly-Lys(Ac)-{AMC}) | inactive

Target: NAD-dependent protein deacylase sirtuin-5, mitochondrial (Homo sapiens) (UniProt Q9NXA8)
Sequence (Q9NXA8 37-310 limits assumed): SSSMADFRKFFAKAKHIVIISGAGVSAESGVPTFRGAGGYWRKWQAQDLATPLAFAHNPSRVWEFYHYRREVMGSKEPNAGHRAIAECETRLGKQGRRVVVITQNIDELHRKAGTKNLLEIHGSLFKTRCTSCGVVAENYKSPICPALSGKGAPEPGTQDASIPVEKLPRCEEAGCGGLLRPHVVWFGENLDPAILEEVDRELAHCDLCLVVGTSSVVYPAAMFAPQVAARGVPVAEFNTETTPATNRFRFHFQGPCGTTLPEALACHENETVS
Assay: Activity of human SIRT5 assessed as deacylation of compound at 50 uM after 1 hr by trypsin developer-based fluorescence assay
Outline: as §2

SMILES | Activity
CC(=O)NCCCC[C@H](NC(=O)CNC(=O)[C@H](CC(C)C)NC(C)=O)C(=O)Nc1ccc2c(C)cc(=O)oc2c1 (Ac-Leu-Gly-Lys(Ac)-{AMC}) | inactive

Target: T5, NAD-dependent protein deacetylase sirtuin-3, mitochondrial (Homo sapiens) (UniProt Q9NTG7)
T5 sequence (whole entry): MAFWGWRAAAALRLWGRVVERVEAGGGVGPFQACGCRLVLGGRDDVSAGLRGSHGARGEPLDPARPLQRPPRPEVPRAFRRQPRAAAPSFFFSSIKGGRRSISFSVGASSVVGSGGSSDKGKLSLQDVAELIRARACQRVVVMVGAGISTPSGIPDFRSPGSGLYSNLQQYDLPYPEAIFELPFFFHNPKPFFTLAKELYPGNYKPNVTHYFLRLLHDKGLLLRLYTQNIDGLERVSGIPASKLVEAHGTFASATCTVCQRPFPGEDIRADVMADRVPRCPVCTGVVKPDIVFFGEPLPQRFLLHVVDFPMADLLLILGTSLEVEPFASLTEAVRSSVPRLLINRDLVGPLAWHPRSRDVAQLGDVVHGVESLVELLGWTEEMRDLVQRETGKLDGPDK
Assay: Activity of human SIRT3 assessed as deacylation of compound at 50 uM after 1 hr by trypsin developer-based fluorescence assay
Outline: as §2

SMILES | Activity
CC(=O)NCCCC[C@H](NC(=O)CNC(=O)[C@H](CC(C)C)NC(C)=O)C(=O)Nc1ccc2c(C)cc(=O)oc2c1 (Ac-Leu-Gly-Lys(Ac)-{AMC}) | Active
